# Screens as filed in PubChem BioAssay.
# SENP7 block: SENP7 protease inhibitors, primary screen, biochemical, luminescence, uHTS | Sentrin-specific protease 7 (Homo sapiens), Q9BQF6 | recombinant SENP7, Z-RLRGG-aminoluciferin luminescence, 40 min | inhibition, % at 5 µM | actives 1.5% (n = 330,000);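 active means inhibition above about 50% at the single test dose, limit read from the data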;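 further: plate controls were DMSO with enzyme for no effect and no enzyme buffer wells for full effect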
# SENP6 inh: SENP6 protease inhibitors, primary screen, biochemical, luminescence, uHTS; actives 1.8% (n = 330,000); Recombinant SENP6 catalytic domain, aminoluciferin luminescence; Sentrin-specific protease 6 (Homo sapiens), Q9GZR1; AID 2599, 2010; inhibition, % at 10 µM;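 active means inhibition above about 50% at the single tested dose, limit read from the data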;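 further: plate controls were DMSO wells with enzyme for no effect and DMSO wells lacking enzyme for full effect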
# Target sequence (Q9GZR1 628-1112 limits assumed): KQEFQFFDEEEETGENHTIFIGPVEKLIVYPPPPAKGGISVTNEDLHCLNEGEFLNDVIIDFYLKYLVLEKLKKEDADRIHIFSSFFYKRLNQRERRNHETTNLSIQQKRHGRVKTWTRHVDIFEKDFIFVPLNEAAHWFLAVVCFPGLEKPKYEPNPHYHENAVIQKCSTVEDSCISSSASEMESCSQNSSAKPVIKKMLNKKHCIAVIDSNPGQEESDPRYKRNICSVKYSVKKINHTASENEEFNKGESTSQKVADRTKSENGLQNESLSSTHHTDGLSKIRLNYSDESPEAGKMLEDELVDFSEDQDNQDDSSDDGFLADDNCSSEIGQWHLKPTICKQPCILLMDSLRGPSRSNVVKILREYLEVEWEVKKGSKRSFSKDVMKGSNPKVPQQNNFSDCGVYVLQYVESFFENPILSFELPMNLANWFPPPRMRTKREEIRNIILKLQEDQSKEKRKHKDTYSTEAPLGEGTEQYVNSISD
# Platelet DG rel: inhibitors of platelet dense granule secretion, primary screen, cell-based, MLPCN, human platelets; actives 0.22% (n = 300,000); human platelet-rich plasma, SFLLRN dense granule ATP release, luminescence; inhibition, %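 (compounds screened at 7.5 µM in platelet-rich plasma)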;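 active means mean replicate score, as percent of positive control, at or above 50; inconclusive means mean below 50 but at least one replicate at or above 50; inactive means mean and every replicate below 50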
# SENP8 block-1: SENP8 protease inhibitors, primary screen, biochemical, luminescence; purified SENP8, Z-RLRGG-aminoluciferin cleavage; inhibition, % at 10 µM; actives 1.2% (n = 330,000); in the data active means inhibition above about 50%
# SENP8 block-2: human SENP8 protease inhibitors, primary screen, biochemical, fluorescence, Nedd8 protein substrate, uHTS. recombinant SENP8. inhibition, % at 20 µM. actives 0.64% (n = 360,000). AID 602440, 2012; in the data active means inhibition mostly above about 40%, no sharp cut-off; inactive means mostly below about 27%
# SENP1 FRET inh: human SENP1 catalytic domain inhibitors, primary screen, biochemical, FRET, uHTS | Sentrin-specific protease 1 (Homo sapiens), Q9P0U3 | recombinant SENP1 catalytic domain, CyPet-SUMO1-YPet FRET cleavage | inhibition, % at 10 µM | actives 0.21% (n = 360,000) | AID 624204, 2012;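 active means inhibition at least 30% at 10 µM, raw YFP signal under a set limit, fluorescence ratio 0.5 to 1.5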;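 further: 0% = enzyme with DMSO and 100% = no enzyme wells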
#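 Test system: hSENP1 catalytic domain, recombinant; Amount: 20 pM final SENP1 enzyme; Medium: Tris pH 8 buffer plus EDTA, NaCl, BME, BSA, NP40, catalase; Schedule: 50 min enzyme reaction, room temperature, light-protected; Technique: FRET fluorescence in CFP and YFP emission channels; Controls: no-enzyme wells low, DMSO-plus-enzyme wells high control.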
# SENP8 confirm: SENP8 protease inhibitors, retest, confirmation, biochemical, luminescence, single concentration. shares compounds with SENP7 block. Recombinant SENP8, Z-RLRGG-aminoluciferin luminescence, 60 min. inhibition, % at 12.5 µM. actives 40% (n = 6,200);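 active means mean inhibition across replicates above about 50%, limit read from the data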
# SENP6 confirm: SENP6 protease inhibitors, confirmation, biochemical, luminescence, single concentration | inhibition, % at 12.5 µM | actives 58% (n = 6,200) | shares compounds with SENP7 block | recombinant SENP6, Z-RLRGG-aminoluciferin luminescence
# SENP7 conf: SENP7 protease inhibitors, retest, confirmation, biochemical, luminescence, single concentration; shares compounds with SENP7 block; inhibition, % at 12.5 µM; actives 69% (n = 6,200); AID 488917, 2010; recombinant SENP7, Z-RLRGG-aminoluciferin luminescence, 40 min
# Casp3 SENP sel: caspase-3 protease inhibitors, confirmation, selectivity assay for SENP inhibitor project, biochemical, single concentration; shares compounds with SENP7 block; purified caspase-3, Z-DEVD-aminoluciferin luminescence, 60 min; inhibition, % at 12.5 µM; actives 60% (n = 6,200);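 active means mean inhibition above about 50%, limit read from the data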;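 further: plate controls were enzyme with DMSO for no effect and wells without caspase-3 for full effect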
# Luc interf: luminescence interference (SENP counter-screen). AID 488919. actives 39% (n = 6,200). Pre-incubated SENP8/Z-RLRGG-aminoluciferin, luciferase luminescence interference. shares compounds with SENP7 block. inhibition, % at 12.5 µM;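 active means mean inhibition above about 50% when retested at one dose, limit read from the data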;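 further: plate controls were DMSO wells with completed reaction for no effect and substrate without enzyme for full effect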
# Starred values were filed as active, the others as inactive; i = inactive; u = inconclusive; x = no result shown. An excerpt weighted towards active compounds, which were near 2.6% of everything screened.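 How the source made its calls, unless noted: active means mean inhibition above about 50% in the one-dose retest (limit read from the data); inactive means the rest.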
SMILES,SENP7 block,SENP6 inh,Platelet DG rel,SENP8 block-1,SENP8 block-2,SENP1 FRET inh,SENP8 confirm,SENP6 confirm,SENP7 conf,Casp3 SENP sel,Luc interf
COc1ccc(/C=N/Nc2cc(N(C)C)nc(N(C)C)n2)cc1,72*,80*,-12,17,-6,0,38,82*,81*,-2,-5
O=c1oc(-c2ccco2)nc2sc3c(c12)CCCC3,-10,72*,-4,42,-173,-91,66*,54*,52*,27,29
Cc1ccc(C(=O)Nc2ncc(C)s2)s1,57*,61*,-9,45,-9,0,54*,55*,86*,80*,32
Cc1ccc(C(=O)Nc2cccc3cccnc23)cc1Br,55*,4,-17,-5,4,-2,-2,2,9,23,12
Cc1nc(C/C(=N\N)c2ccc(O)cc2O)cs1,-3,6,-12,-11,19,-9,x,x,x,x,x
c1c2c(cc3sc(N4CCOCC4)nc13)OCCO2,94*,94*,57*,89*,11,-2,89*,93*,100*,96*,57*
O=C1CCCN1CCCNc1nc2c(S(=O)(=O)c3ccccc3)nnn2c2ccc(Cl)cc12,-7,12,0,7,-312,-2,x,x,x,x,x
Cc1cc(C)nc(NC(=O)/C=C/c2ccc3c(c2)OCO3)c1,90*,86*,8,71*,-255,-1,12,73*,100*,88*,52*
O=[N+]([O-])c1c(Nc2ccccc2O)cc(N2CCOCC2)c2nonc12,12,1,-17,5,-392,-26,x,x,x,x,x
O=C(Nc1nc2ccccc2s1)c1ccc(F)cc1,93*,88*,7,85*,-43,2,2,87*,100*,86*,48
CCc1nc2ccc(C(=O)NCc3ccc(OC)cc3)cn2c1N(C)C(=O)Cc1ccccc1,x,x,x,x,-30,-4,x,x,x,x,x
O=C(CCNS(=O)(=O)c1cccc(C(F)(F)F)c1)NC1CC1,-11,-15,x,0,4,-1,x,x,x,x,x
CC(=O)NC(C)(c1ccccc1)c1nc(-c2csc3ccccc23)cs1 (stereo not drawn),x,x,x,x,5,2,x,x,x,x,x
CC(OC(=O)[C@@H](NS(=O)(=O)c1ccccc1)C(C)C)C(=O)c1c(N)n(C)c(=O)n(C)c1=O (stereo partly drawn),x,x,x,x,4,1,x,x,x,x,x
O=C(CCC(=O)N1CCN(c2ccc(F)cc2)CC1)N1CCN(c2ccc(F)cc2)CC1,-6,-3,9,-8,9,1,x,x,x,x,x
O=c1nccc(Nc2ccccc2)[nH]1,-2,7,-4,-1,17,2,x,x,x,x,x
N/C(=N\OC(=O)c1ccc(Cl)cc1)c1ccc(Cl)cc1,54*,9,7,-13,9,3,9,7,13,6,-2
Nc1cccc(-c2nc3ccccc3s2)c1,100*,100*,21,93*,i,-19,96*,98*,103*,96*,97*
CCCS(=O)(=O)NC(=O)C1(C)CCCN(C(=O)c2cc(C)n(C(C)(C)C)n2)C1 (stereo not drawn),x,x,x,x,18,1,x,x,x,x,x
CCN1CCN(C2=C(NS(=O)(=O)c3ccc(C)cc3)C(=O)c3ccccc3C2=O)CC1,21,52*,16,30,43*,-5,-4,26,6,3,-4
Nc1c(N=Nc2ccccc2F)c(=O)[nH]n1-c1ccccc1,77*,80*,-3,55*,33,-2,17,36,53*,24,14
Nc1nc(-c2ccccc2)nc2sc3c(c12)CCCC3,75*,84*,-11,58*,-401,0,3,70*,90*,46,12
C/C(=N\NC(=O)c1ccc2c(c1)OCCO2)c1ccccc1,96*,89*,71*,86*,16,1,2,87*,99*,94*,82*
COc1cc(SC)ccc1C(=O)NNC(=O)c1cc(C)oc1C,98*,98*,58*,94*,-4,2,98*,99*,103*,98*,93*
O=C(Nc1ccc2c(c1)OCO2)c1ccc(Br)s1,78*,74*,13,60*,12,-11,72*,67*,92*,65*,71*
SMILES,SENP7 block,SENP6 inh,Platelet DG rel,SENP8 block-1,SENP8 block-2,SENP1 FRET inh,SENP8 confirm,SENP6 confirm,SENP7 conf,Casp3 SENP sel,Luc interf
COc1ccc(C(=O)Nc2nnc(-c3cccs3)s2)cc1,56*,-12,11,-9,-468,0,-4,-4,-2,19,8
Cc1nc(C2COc3ccccc3O2)sc1C(=O)O (stereo not drawn),80*,88*,-3,84*,3,3,90*,91*,99*,97*,88*
O=C1Nc2ccccc2SC1c1ccccc1 (stereo not drawn),x,x,3,x,11,3,x,x,x,x,x
c1ccc2[nH]c(-c3ccc4c(c3)OCO4)nc2c1,97*,96*,73*,93*,-134,0,96*,97*,102*,97*,96*
O=C(O)CCC(=O)Nc1ccc(SSc2ccc(NC(=O)CCC(=O)O)cc2)cc1,6,23,2,8,5,3,x,x,x,x,x
CCOC(=O)c1c(S(=O)(=O)NCC(=O)Nc2ccccc2)c(C)n(C)c1C,73*,-10,-4,-7,-18,4,-12,-11,-11,-5,-15
Oc1ccc(/C=N/Nc2cc(N3CCCC3)nc(N3CCCC3)n2)cc1,78*,49,-14,36,4,-9,11,61*,79*,10,7
